Screening data deposited in PubChem BioAssay by Sanford-Burnham Center for Chemical Genomics.
LMPTP inh: LMPTP phosphatase inhibitors, primary screen, biochemical, fluorescence intensity, uHTS; Low molecular weight phosphotyrosine protein phosphatase (Homo sapiens), P24666; recombinant LMPTP-A, OMFP fluorogenic substrate; inhibition, % at 20 µM; 0.22% of 360,000 active;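 active means compounds that cut the enzyme signal by at least half of the control window in the single-dose screen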
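Test system – LMPTP-A enzyme · Amount – LMPTP-A at 0.625 nM final in the reaction · Buffer or medium – Bis-Tris pH 6.0, DTT, detergent · Reagent – OMFP 400 µM · Doses – single 20 µM dose · Schedule – reaction 50 min, room temperature, dark · Detection – fluorescence intensity of OMFP turnover product · Evaluation – percent inhibition versus substrate-only and uninhibited controls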
Scp1 inh: Scp-1 phosphatase inhibitors, primary screen, biochemical, colorimetric, uHTS; inhibition, % at 20 µM; 0.88% of 340,000 active; Carboxy-terminal domain RNA polymerase II polypeptide A small phosphatase 1 (Homo …; Recombinant Scp1, phosphopeptide, malachite green phosphate absorbance;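 active means inhibition above about 50% at 20 µM, limit read from the data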
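Times: enzyme reaction 45 min at room temperature, colour 5 min, stabilisation 30 min. Material: SCP-1 catalytic fragment, aa 76-261. Medium: Acidic Tris acetate buffer with magnesium and detergent. Signal: colorimetric free-phosphate detection, absorbance 630 nm. Read-out basis: % inhibition of SCP-1 phosphate liberation. Reagent: Phosphorylated 17-residue peptide substrate.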
DNMT1 inh: human DNMT1 methyltransferase inhibitors, primary screen, biochemical, molecular beacon, fluorescence, HinP1I cleavage, uHTS; AID 588458, 2011; 0.83% of 360,000 active; inhibition (reported as % activation of signal), % at 10 µM; in the data active means inhibition above about 50%
STEP inh: STEP phosphatase inhibitors, primary screen, biochemical, fluorescence intensity, uHTS. recombinant STEP, OMFP fluorogenic substrate. inhibition, % at 20 µM. 0.25% of 360,000 active;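 active means inhibition at 20 µM, scaled per plate between control wells, above about 37%, limit read from the data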
Target sequence (P54829 whole entry, looked up): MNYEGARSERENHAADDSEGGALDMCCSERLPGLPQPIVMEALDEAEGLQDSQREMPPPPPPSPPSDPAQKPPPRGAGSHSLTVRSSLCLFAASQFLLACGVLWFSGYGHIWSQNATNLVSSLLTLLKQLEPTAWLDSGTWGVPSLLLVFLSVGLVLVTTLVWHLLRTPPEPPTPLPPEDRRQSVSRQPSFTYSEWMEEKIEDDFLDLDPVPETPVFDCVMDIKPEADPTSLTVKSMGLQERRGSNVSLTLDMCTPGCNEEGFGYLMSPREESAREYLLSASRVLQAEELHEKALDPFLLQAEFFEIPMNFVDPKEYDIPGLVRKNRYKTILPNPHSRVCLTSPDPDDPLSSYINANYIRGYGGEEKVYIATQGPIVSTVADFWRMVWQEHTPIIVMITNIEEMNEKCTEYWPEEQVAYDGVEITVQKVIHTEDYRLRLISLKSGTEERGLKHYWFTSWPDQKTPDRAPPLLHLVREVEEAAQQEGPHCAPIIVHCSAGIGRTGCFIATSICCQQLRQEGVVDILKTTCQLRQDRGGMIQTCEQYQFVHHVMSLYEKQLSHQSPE
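System: isolated STEP enzyme; schedule: 20 min enzyme reaction at room temperature, protected from light; medium: Bis-Tris buffer pH 6.0, 2.5 mM DTT, 0.005% Tween 20; signal: fluorescence, 480/540 nm; dosing: single compound dose of 20 µM, 1% DMSO final; also added: OMFP substrate, 25 µM final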
NadD block: inhibitors of S. aureus NadD, primary screen, biochemical, colorimetric, uHTS; AID 602399, 2012; inhibition, % at 20 µM; 0.78% of 360,000 active; purified NadD enzyme, colorimetric absorbance read-out; in the data active means inhibition above about 26%
SUMO1 PPI mod: modulators of SUMO1 protein-protein interactions, primary screen, biochemical, uHTS. 0.33% of 360,000 active. SUMO1 binding to a labelled peptide, TR-FRET, 1 h. inhibition, % at 20 µM. AID 602429, 2012; in the data active means inhibition above about 37%
Target sequence (P63165 whole entry, looked up): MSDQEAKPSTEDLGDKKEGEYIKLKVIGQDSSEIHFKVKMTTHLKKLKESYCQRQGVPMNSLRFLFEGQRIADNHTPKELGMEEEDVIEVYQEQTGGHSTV
Scp-1 conf: Scp-1 phosphatase inhibitors, retest, confirmation, biochemical, colorimetric, single concentration. shares compounds with Scp1 inh. recombinant SCP-1 catalytic domain, phosphate release, malachite green absorbance. inhibition, % at 20 µM. 61% of 2,500 active
MG interference: colorimetric readout interference by compounds, confirmation, artefact control for Scp-1 inhibitor project, biochemical, single concentration; Colorimetric interference counterscreen, malachite green absorbance 630 nm; apparent inhibition (interference), % at 20 µM; AID 540313, 2011; shares compounds with Scp1 inh; 2,500 tested, under 10 active;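 further: compounds added after enzyme reaction finished so only phosphate colour detection is probed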
Scp-1 Tm shift: Scp-1 binding by thermal shift, confirmation, orthogonal assay for Scp-1 inhibitor project, biophysical, differential scanning fluorimetry. shares compounds with Scp1 inh. thermal shift relative to vanadate control, % at 40 µM. 25% of 1,500 active. Recombinant SCP1, Sypro Orange thermal shift Tm;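 active means substances whose mean melting-temperature shift, as a percentage of the reference inhibitor's shift, reaches about 5.3%, limit read from the data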
Numbers stand for hits; . = inactive; / = no result given. Rows were chosen to be rich in hits. Some 2.3% of all compounds tested hit in one or more screens of this group.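 How the source made its calls, unless noted: active means inhibition of at least 30% at 20 µM; inactive means the rest.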

SMILES	LMPTP inh	Scp1 inh	DNMT1 inh	STEP inh	NadD block	SUMO1 PPI mod	Scp-1 conf	MG interference	Scp-1 Tm shift
CCCCN1/C(=C/c2ccc3ccccc3[n+]2CC)Sc2ccccc21	.	.	.	.	.	.	/	/	/
Cc1ccc(-c2c(C#N)c(N)n3c(nc4ccccc43)c2C#N)cc1	.	56.6	.	.	.	.	.	.	/
CC(=O)C(Cc1ccc(Cl)nc1)Cc1ccc(Cl)nc1	.	69.3	.	.	.	.	.	.	/
C[C@H](NC(=O)[C@@H]1CCCN1C(=O)[C@@H]1CCCN1)c1ccccc1	.	/	/	/	.	.	/	/	/
C=CCn1c(SCc2nc3sc(C(=O)O)c(C)c3c(=O)[nH]2)nnc1-c1ccc(C(C)(C)C)cc1	.	69.2	.	.	.	.	54.7	.	.
CCCNC(=O)NC(=O)CSc1nncs1	.	.	.	.	.	.	/	/	/
COc1ccccc1-n1cnc2c(c1=O)c1nc3ccccc3nc1n2-c1ccc(C)cc1	.	87	.	.	.	.	34	.	.
O=C(Nc1cc(Cl)ccc1Cl)c1noc2c1CCCC2	.	.	.	.	.	.	/	/	/
Cc1ccc(S(=O)(=O)CCC(=O)OCC(=O)N2CCc3ccccc32)cc1	.	59.8	.	.	.	.	.	.	/
CCN(CC)C(=S)NC(=O)c1cc(OC)c(OC)c(OC)c1	.	.	.	.	.	.	/	/	/
Cn1ncc(Cl)c1C(=O)Nc1cccc(Cl)c1	.	.	.	.	.	.	/	/	/
CSCCC(NC(=O)/C(=C/c1ccc(F)cc1)NC(C)=O)C(=O)O (centres undefined)	.	.	.	.	.	.	/	/	/
CSCCC(NC(=O)/C(=C/c1ccco1)NC(=O)c1ccco1)C(=O)O (centres undefined)	.	.	.	.	.	.	/	/	/
CC(C)NC(=O)C1(C)CN(S(C)(=O)=O)CC(=O)N1CC(F)(F)F (centres undefined)	.	/	/	/	/	.	/	/	/
O=C(NCC1CCCO1)c1ccc([N+](=O)[O-])o1 (centres undefined)	.	63.4	.	.	.	.	.	.	/
Oc1cc(Nc2cccnc2)cc2cccnc12	.	.	.	.	.	.	/	/	/
N=C1/C(=C\c2ccc(Br)o2)C(=O)N=C2SC(CC(=O)N3CCOCC3)=NN12	.	78	.	.	.	.	36	.	6.8
Cn1c(NC(=O)Cc2cccc3ccccc23)cc(=O)n(C)c1=O	.	.	.	.	.	.	.	.	/
COc1ccc(-c2cc(-c3ccccc3)nc(-c3ccc4c(c3)NC(=O)CO4)c2)cc1	.	.	.	.	.	.	/	/	/
Cc1ccc(-n2[nH]c(C)c(/C=N/Nc3ccc([N+](=O)[O-])cc3[N+](=O)[O-])c2=O)cc1	.	61.0	.	.	.	.	79.9	.	10.9
CCOC(=O)C1CCN(S(=O)(=O)c2ccc3c(c2)CCCN3C(C)=O)CC1	.	.	.	.	.	.	/	/	/
COCc1c(C(=O)N2CCN(Cc3c(F)cccc3Cl)CC2)oc2ccccc12	.	53	.	.	.	.	.	.	/
CCc1ccc2nc3nc(C)cc(C)c3c(N)c2c1	.	.	.	.	.	.	/	/	/
CSc1ccc(Cl)c(C(=O)N(C)CC(=O)Nc2ccc(N3CCOCC3)cc2)c1	.	.	.	.	.	.	/	/	/
CN(C)C(=O)Cn1cc(S(=O)(=O)Cc2ccccc2)c2ccccc21	.	.	.	.	.	.	/	/	/
SMILES	LMPTP inh	Scp1 inh	DNMT1 inh	STEP inh	NadD block	SUMO1 PPI mod	Scp-1 conf	MG interference	Scp-1 Tm shift
CC(=O)c1nnn(-c2cccc(C#N)c2)c1C	.	.	.	.	.	.	/	/	/
O=S(=O)(c1c(F)cccc1F)C1CCN(S(=O)(=O)c2ccc3c(c2)OCCO3)CC1	.	.	.	.	.	.	/	/	/
Cc1ccc(C(=O)NCCCNC(=O)COc2ccccc2Cl)cn1	.	58	.	.	.	.	.	.	/
O=C1CC2CCCN2C=C1I (centres undefined)	.	96.5	.	.	.	.	86.8	.	.
N#C/C(=C/c1ccccc1OCc1ccc(F)cc1)c1ccc(C(=O)O)cc1	.	65	.	.	.	.	.	.	/
CCOc1ccc(C(=O)Nc2cccc(-c3nc4cccnc4o3)c2)cc1Cl	.	83	.	.	.	.	.	.	/
CN(O)/C=C1\C(=O)Nc2ccccc21	.	65	.	.	.	.	.	.	/
O=C(N/N=C/c1cc(Br)c(O)c(Br)c1)c1cc2c(ccc3ccccc32)o1	.	.	.	.	.	.	/	/	/
O=C(/C=C/c1ccco1)NCC(=O)N/N=C/c1ccc([N+](=O)[O-])cc1	.	76	.	.	.	.	79	.	6.6
Nc1ccc2nc(SCC(=O)Nc3ccc(N4CCOCC4)c(Cl)c3)sc2c1	.	97.4	.	.	.	.	.	.	/
COc1ccc(CNC(=O)Cn2cnc3c(=O)n(C)c(=O)n(C)c32)cc1	.	.	.	.	.	.	.	.	/
Oc1c(C(Nc2ccccn2)c2ccccn2)ccc2cccnc12 (centres undefined)	.	.	.	.	.	.	/	/	/
O=C(CCN1C(=O)/C(=C/c2ccc3c(c2)OCO3)SC1=S)Nc1ccc(C(=O)O)cc1	92.2	84.3	.	.	.	.	70.8	.	8.7
